Compound activity: PubChem BioAssay, several laboratories
This is a sample that favours compounds with a hit; in the whole collection about 10% have one here.
PMI act satM6P = activators of human phosphomannose isomerase at near-saturating mannose 6-phosphate | P34949 | coupled PMI enzyme assay, resazurin fluorescence, 20 min; active compounds read high; 1 = untreated enzyme, 0 = substrate-free blank | activation factor at 20 µM | 190,000 compounds, 0.34% hits | AID 1216;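 active = activation factor of 2 or more at 20 µM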
Target sequence (P34949 whole entry, looked up): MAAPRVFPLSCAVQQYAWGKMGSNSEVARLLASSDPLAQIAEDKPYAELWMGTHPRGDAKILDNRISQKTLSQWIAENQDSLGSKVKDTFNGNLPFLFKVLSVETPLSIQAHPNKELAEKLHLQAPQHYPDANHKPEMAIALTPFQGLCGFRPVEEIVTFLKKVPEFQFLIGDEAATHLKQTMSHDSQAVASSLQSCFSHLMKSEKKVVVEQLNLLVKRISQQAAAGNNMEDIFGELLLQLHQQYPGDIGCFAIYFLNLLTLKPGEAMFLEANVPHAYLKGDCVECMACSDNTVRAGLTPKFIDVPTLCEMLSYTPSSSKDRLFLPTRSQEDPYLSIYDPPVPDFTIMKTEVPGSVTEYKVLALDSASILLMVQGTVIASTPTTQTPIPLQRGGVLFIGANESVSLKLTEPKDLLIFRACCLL
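Test system: Human PMI in coupled enzyme assay | Input: 15 ng/mL PMI | Medium: HEPES-buffered pH 7.4 with magnesium and detergent | Compound: One concentration, 20 µM, in 1% DMSO | Incubation: Enzyme reaction with compound 20 min at room temperature | Detection: Diaphorase-driven resazurin-to-resorufin fluorescence, excitation 544, emission 590 nm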
PMI activator = phosphomannose isomerase (human) activation; activation factor at 20 µM; 190,000 compounds, 0.005% hits; purified human PMI, coupled resazurin fluorescence, 20 min; active compounds read high; 1 = vehicle control, 0 substrate-free wells; P34949;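 active = activation factor of 2 or more at 20 µM, relative to plate controls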
Lmaj promast = inhibitors of Leishmania major promastigote growth; 200,000 compounds, 9% hits; Leishmania major promastigotes, resazurin fluorescence viability; inhibition, % at 10 µM; AID 1063; in the data active = inhibition above about 50%;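 note: promastigotes grown with compound for 44 hours at 28 °C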
Diaphorase act = counter-screen for diaphorase-based assays: diaphorase activators and chemical reducers. Diaphorase/resazurin coupled assay, resorufin fluorescence, 16 min; active compounds read high; 1 = vehicle wells, 0 = NADH-free wells. activation factor at 20 µM. 190,000 compounds, 0.005% hits. AID 1229;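 active = diaphorase activity raised at least twofold by the compound at 20 µM; inactive = activation factor below 2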
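Test system: Clostridium kluyveri diaphorase, purified enzyme. Buffer or medium: 50 mM HEPES pH 7.4 buffer plus MgCl2 and Tween 20. Also added: 0.114 mM NADH and 0.1 mM resazurin, final amounts. Dosing: compound 20 µM once, DMSO 1%. Schedule: 16 min enzyme reaction, ambient temperature. Detection: fluorescence of resorufin, 544 nm excitation, 590 nm emission.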
WT yeast gro inh = growth inhibition of WT yeast, mitochondrial fusion screen; mitochondrial fusion phenotypic screen, WT strain; inhibition, % at 10 µM; 190,000 compounds, 2.1% hits; in the data active = inhibition above about 58%; tested in S. cerevisiae
* hit, by the source's call; . = no result given.

SMILES | PMI act satM6P | PMI activator | Lmaj promast | Diaphorase act | WT yeast gro inh
Cc1ccccc1OCCNc1cc(N2CC(C)NC(C)C2)ccc1[N+](=O)[O-] (centres undefined) | 0.8 | 0.9 | 100* | 1 | 87*
Cc1ccc(-n2c(=O)[nH]c3c(C(N)=O)nc(CC(C)C)nc32)cc1 | 0.9 | 0.9 | 70* | 1 | 4
c1ccc(N/N=C2\CCCc3ccccc32)nc1 | 0.7 | 1 | 18 | 0.9 | 65*
S=C(Nc1ccccn1)c1ccccn1 | 0.6 | 0.5 | 98* | 0.9 | 35
O=c1/c(=C\c2cccnc2)sc2nc3ccccc3n12 | 1 | 0.9 | 2 | 0.8 | -9
O=C1CCC/C1=c1\s/c(=C\c2cccnc2)c(=O)n1-c1ccccc1 | 1 | 1.1 | 55* | 0.9 | 3
O=C(COC(=O)Cc1ccc(Cl)cc1Cl)NCCC1=CCCCC1 | 0.9 | 0.9 | 54* | 0.8 | -9
Cc1cc(C)c(S(=O)(=O)/N=C2/C=C(Sc3ncn[nH]3)C(=O)c3ccccc32)cc1C | 0.1 | 0 | 100* | 0.5 | 26
CCC(=O)N1CCc2cc(S(=O)(=O)N3CCc4ccccc4C3)ccc21 | 0.9 | 0.9 | 3 | 0.9 | -19
CC(C)C(=O)n1nc(-c2cccnc2)nc1NCc1cccs1 | 1 | 1 | -2 | 1 | -2
CN(c1ccc(OCC(=O)OCC(=O)NCc2ccco2)cc1)S(=O)(=O)c1ccc2ccccc2c1 | 0.9 | 0.9 | -12 | 0.8 | -16
Cc1ccc(/C=N/n2cnc3sc(C)c(C)c3c2=O)o1 | 0.9 | 0.9 | -5 | 0.9 | 18
COc1cccc(C(c2nnnn2Cc2ccccc2)N2CCN(C3CCCC3)CC2)c1OC (centres undefined) | 1 | 1 | 98* | 0.8 | -3
C[N+](C)(C)CCN(Cc1ccc(Cl)cc1)c1ccccn1 | 1.1 | 1 | -5 | 1 | 7
Cc1cc(SCC(=O)N(C)C2CCS(=O)(=O)C2)nc2c(C)cccc12 (centres undefined) | 1.1 | 1.1 | 0 | 1 | 4
CCN1CCN(C(=O)c2ccc3c(c2)S(=O)(=O)c2ccccc2C3=O)CC1 | 1.2 | 1.4 | 5 | 1.1 | 13
CNC(=O)/C(=C\c1ccc2c(c1)OCO2)NC(=O)c1ccc(Br)cc1 | 1 | 1 | -2 | 0.5 | 4
CCOc1ccc(-n2c(C)nc3cc(C(=O)NCc4ccc5c(c4)OCO5)ccc32)cc1 | 0.9 | 0.9 | -8 | 0.7 | 52
Cc1ccc(C(=O)OCC(=O)Nc2sc3c(c2C#N)CCC3)cc1 | 1 | 0.9 | 52* | 0.9 | 4
CN1CCC(C(=O)N2CCCC(C(=O)c3ccc4c5c(cccc35)CC4)C2)CC1 (centres undefined) | 1 | 1 | 19 | 1 | 3
NC(=O)c1nc(C2CCCCC2)nc2c1[nH]c(=O)n2-c1ccc(F)cc1 | 0.8 | 0.9 | 54* | 0.8 | 9
Nc1nc2ccccc2n1/N=C/c1ccc([N+](=O)[O-])s1 | 1 | 1 | 100* | 1 | 15
CC(=O)Nc1ccc(S(=O)(=O)Nc2nccc(/C=C/c3ccc(Cl)cc3)n2)cc1 | 0.7 | 0.8 | -1 | 0.9 | 7
NS(=O)(=O)c1ccc(CCNC(=O)COC(=O)/C=C/c2ccccc2Cl)cc1 | 1 | 1 | -4 | 1 | 16
Cc1ccc([N+](=O)[O-])cc1-c1ccc(/C=N\n2nnnc2N)o1 | 1 | 1 | 51* | 0.8 | -6
SMILES | PMI act satM6P | PMI activator | Lmaj promast | Diaphorase act | WT yeast gro inh
CCC(=O)NC(c1cccs1)c1ccc2cccnc2c1O (centres undefined) | 0.5 | 0.7 | 100* | 0.4 | -2
O=C(O)c1ccccc1-c1ccccc1C(=O)NNc1ccccc1 | 2.9* | 1.7 | -1 | 0.9 | 18
Nc1ccc(-n2nncc2-c2ccc(Cl)cc2)cc1 | 1.1 | 1.1 | -3 | 1 | 0
O=C(c1ccc(S(=O)(=O)N2CCOCC2)cc1)N1CCN(c2cccc(Cl)c2)CC1 | 0.9 | 0.8 | -2 | 0.9 | 13
CCN1CCN(CCNC(=O)CSCc2nc(-c3ccc(OC)c(OC)c3)oc2C)CC1 | 1.1 | 1.1 | 88* | 1 | -14
CCC1N=C(SC)NC(C)=C1C(=O)c1ccccc1 (centres undefined) | 1.7 | 1.4 | 15 | 1 | 0
N#Cc1nc(Cc2cccc3ccccc23)oc1NCc1ccc(F)cc1 | 0.8 | 0.8 | 11 | 0.8 | 71*
CCOC(=O)COc1ccc(/C=C/[N+](=O)[O-])c(OCC(=O)OCC)c1 | 1 | 1 | 100* | 0.9 | 14
CCN(CC)C(=O)c1ccc2nc3ccccc3nc2c1 | 2.2* | 1.6 | -4 | 0.9 | -1
O=C(Nc1ccc(Cl)cc1C(=O)N1CCOCC1)c1cccc([N+](=O)[O-])c1 | 1.1 | 1.1 | 22 | 0.9 | -18
COc1cc(NC(=O)CCNS(=O)(=O)c2ccc3c(c2)CCC(=O)N3)cc(OC)c1 | 1 | 1.1 | -7 | 1 | -2
CCOC(=O)/C=C/COc1ccccc1[N+](=O)[O-] | 0.9 | 0.9 | 8 | 0.8 | -19
COc1ccc(-c2nnc(SCc3cc(C)ccc3C)n2N)cc1 | 1 | 1 | 13 | 0.9 | 8
CC(=O)c1sc(N/N=C2\CC3CCC2(C)C3(C)C)nc1C (centres undefined) | . | . | 83* | . | 51
Clc1ccc(-c2n[nH]c3c2CCCC3)cc1 | 0.9 | 0.9 | -5 | 0.8 | 62*
COc1cc2c3c(c1)C(C)=CC(C)(C)N3C(=O)C2=O | 0.7 | 0.7 | 56* | 0.7 | -3
CCOC(=O)c1nc(-c2ccccc2)oc1N1CCOCC1 | 0.9 | 0.9 | 9 | 0.8 | -3
COc1ccc(-n2c(SCC(=O)NNC(=O)c3ccc(C)cc3)nnc2-c2ccncc2)cc1 | 0.9 | 0.9 | 0 | 0.8 | -8
Cc1ccc(C(=O)Nc2c(C)n(C)n(-c3ccccc3)c2=O)cc1 | 0.9 | 0.9 | -9 | 0.8 | -4
CCOC(=O)C1CCN(Cc2ccccc2C)CC1 | 1.1 | 1 | 89* | 1 | 11
Cc1ccc(S(=O)(=O)Nc2cc(C(=O)NCCN(C)C)ccc2N2CCCCC2)cc1 | 0.9 | 0.9 | 87* | 0.9 | -2
CCCCNCC#CCOc1cc(C)ccc1C(C)C | 1.1 | 1.1 | 95* | 1 | 74*
CC(C)C1CC(CCN2CCCCC2)(c2ccccc2)CCO1 (centres undefined) | 1.1 | 1.1 | 0 | 1 | 0
CC(C)N1C(=O)/C(=C/c2nc3ccccc3c(=O)n2-c2ccccc2)c2ccccc21 | 1 | 0.9 | 100* | 0.7 | -8
CC(C)CCNC(=O)Cc1ccc(Nc2nc(=S)[nH]c3ccccc23)cc1 | 1 | 0.5 | 38 | 0.8 | 5
